In ChEMBL document CHEMBL1165950, “Design and synthesis of new potent anticancer pyrazoles with high FLT3 kinase inhibitory selectivity” (Bioorg Med Chem, 2010):

Columns and labels:
Type in all cases: functional
[1] = system: HCT-116; assay: Cytotoxicity against human HCT116 cells assessed as cell growth at 100 nM after 48 hrs by sulforhodamine B assay; details: HCT-116, 48 h, read-out: Activity
[2] = system: SR; assay: Cytotoxicity against human SR cells assessed as cell growth at 0.001 uM after 48 hrs by sulforhodamine B assay; details: read-out: Activity
[3] = system: NCI-H226; assay: Cytotoxicity against human NCI-H226 cells assessed as cell growth at 10 uM after 48 hrs by sulforhodamine B assay; details: NCI-H226, 48 h, read-out: Activity
[4] = system: RXF 393; assay: Growth inhibition of human RXF393 cells after 48 hrs by sulforhodamine B assay; details: RXF 393, 48 h
Procedure, shortened: (§1)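 NCI 60-cell screen, five-dose mode. Cells grown in RPMI 1640 with 5% FBS and 2 mM L-glutamine and plated at 5000-40,000 cells/well according to doubling time. After 24 h preincubation, a Tz plate was TCA-fixed. Five concentrations (10-fold or 1/2 log dilutions) were applied for 48 h at 37 °C. SRB staining read at 515 nm. IC50 taken from [(Ti-Tz)/(C-Tz)]×100 = 50.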

[5] = system: RXF 393; assay: Cytotoxicity against human RXF393 cells assessed as cell growth at 1 uM after 48 hrs by sulforhodamine B assay; details: RXF 393, 48 h, read-out: Activity
[6] = system: NCI-H460; assay: Cytotoxicity against human NCI-H460 cells assessed as cell growth at 1 uM after 48 hrs by sulforhodamine B assay; details: NCI-H460, 48 h, read-out: Activity
[7] = system: PC-3; assay: Cytotoxicity against human PC3 cells assessed as cell growth at 10 uM after 48 hrs by sulforhodamine B assay; details: PC-3, 48 h, read-out: Activity
[8] = system: RXF 393; assay: Cytotoxicity against human RXF393 cells assessed as cell growth at 100 nM after 48 hrs by sulforhodamine B assay; details: RXF 393, 48 h, read-out: Activity
[9] = system: A549; assay: Cytotoxicity against human A549 cells assessed as cell growth at 0.001 uM after 48 hrs by sulforhodamine B assay; details: A549, 48 h, read-out: Activity
Procedure, shortened: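 NCI-60 five-dose screen. Cells were grown in RPMI 1640 with 5% FBS and 2 mM L-glutamine, plated at 5000–40,000 cells/well and preincubated for 24 h. Time-zero plates were TCA-fixed. DMSO-solubilized drug was added at five concentrations (10-fold or ½-log serial dilutions) for 48 h at 37 °C, 5% CO2. Cells were TCA-fixed, stained with 0.4% SRB and read at 515 nm. Percent growth used time-zero, control and test absorbances.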

[10] = system: SK-MEL-28; assay: Cytotoxicity against human SK-MEL-28 cells assessed as cell growth at 10 uM after 48 hrs by sulforhodamine B assay; details: SK-MEL-28, 48 h, read-out: Activity
[11] = system: SR; assay: Cytotoxicity against human SR cells assessed as cell growth at 1 uM after 48 hrs by sulforhodamine B assay; details: read-out: Activity
[12] = system: KM12; assay: Cytotoxicity against human KM12 cells assessed as cell growth at 10 uM; details: read-out: Activity
Procedure, shortened: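 NCI-60 screen: cells grown in RPMI 1640 with 5% FBS and 2 mM L-glutamine, plated at 5000–40,000 cells/well according to doubling time, and preincubated 24 h at 37 °C, 5% CO2. The single 10 µM dose (DMSO stock) was added, then incubated 48 h. Cells were TCA-fixed and stained with 0.4% SRB, read at 515 nm, and growth % calculated against time-zero and control plates.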

[13] = system: SK-MEL-28; assay: Cytotoxicity against human SK-MEL-28 cells assessed as cell growth at 0.001 uM after 48 hrs by sulforhodamine B assay; details: SK-MEL-28, 48 h, read-out: Activity
[14] = system: SK-MEL-5; assay: Cytotoxicity against human SK-MEL-5 cells assessed as cell growth at 1 uM after 48 hrs by sulforhodamine B assay; details: SK-MEL-5, 48 h, read-out: Activity
[15] = system: MCF7; assay: Cytotoxicity against human MCF7 cells assessed as cell growth at 100 nM after 48 hrs by sulforhodamine B assay; details: MCF7, 48 h, read-out: Activity
[16] = system: SK-MEL-28; assay: Cytotoxicity against human SK-MEL-28 cells assessed as cell growth at 1 uM after 48 hrs by sulforhodamine B assay; details: SK-MEL-28, 48 h, read-out: Activity
[17] = system: MCF7; assay: Growth inhibition of human MCF7 cells after 48 hrs by sulforhodamine B assay; details: MCF7, 48 h; procedure, shortened: as §1
[18] = system: SK-MEL-28; assay: Growth inhibition of human SK-MEL-28 cells after 48 hrs by sulforhodamine B assay; details: SK-MEL-28, 48 h; procedure, shortened: as §1
[19] = system: HCC 2998; assay: Growth inhibition of human HCC2998 cells after 48 hrs by sulforhodamine B assay; details: HCC 2998, 48 h; procedure, shortened: as §1
[20] = system: HOP-92; assay: Cytotoxicity against human HOP92 cells assessed as cell growth at 10 uM; details: read-out: Activity
Procedure, shortened: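 Single-dose NCI-60 screen at 10 µM. Cells were grown in RPMI 1640 with 5% FBS and 2 mM L-glutamine, then treated for 48 h at 37 °C. Protein was measured by SRB staining with absorbance at 515 nm. Percentage growth was recorded, and inhibition percentage was calculated as 100 minus growth percentage.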

[21] = system: SR; assay: Cytotoxicity against human SR cells assessed as cell growth at 100 nM after 48 hrs by sulforhodamine B assay; details: read-out: Activity
[22] = Cytotoxicity against human […] cells assessed as cell growth at 10 uM after 48 hrs by sulforhodamine B assay; details: read-out: Activity
[23] = system: PC-3; assay: Growth inhibition of human PC3 cells after 48 hrs by sulforhodamine B assay; details: PC-3, 48 h; procedure, shortened: as §1
[24] = system: HCC 2998; assay: Cytotoxicity against human HCC2998 cells assessed as cell growth at 10 uM after 48 hrs by sulforhodamine B assay; details: HCC 2998, 48 h, read-out: Activity
[25] = system: RXF 393; assay: Cytotoxicity against human RXF393 cells assessed as cell growth at 0.001 uM after 48 hrs by sulforhodamine B assay; details: RXF 393, 48 h, read-out: Activity
[26] = system: RXF 393; assay: Cytotoxicity against human RXF393 cells assessed as cell growth at 10 uM after 48 hrs by sulforhodamine B assay; details: RXF 393, 48 h, read-out: Activity
[27] = system: MCF7; assay: Cytotoxicity against human MCF7 cells assessed as cell growth at 10 uM after 48 hrs by sulforhodamine B assay; details: MCF7, 48 h, read-out: Activity
[28] = system: HCC 2998; assay: Cytotoxicity against human HCC2998 cells assessed as cell growth at 1 uM after 48 hrs by sulforhodamine B assay; details: HCC 2998, 48 h, read-out: Activity
[29] = system: SR; assay: Growth inhibition of human SR cells after 48 hrs by sulforhodamine B assay; procedure, shortened: as §1
[30] = system: 786-0; assay: Cytotoxicity against human 786-0 cells assessed as cell growth at 10 uM after 48 hrs by sulforhodamine B assay; details: 786-0, 48 h, read-out: Activity
[31] = system: CAKI-1; assay: Cytotoxicity against human Caki1 cells assessed as cell growth at 1 uM after 48 hrs by sulforhodamine B assay; details: CAKI-1, 48 h, read-out: Activity
[32] = system: SF-295; assay: Cytotoxicity against human SF295 cells assessed as cell growth at 10 uM after 48 hrs by sulforhodamine B assay; details: SF-295, 48 h, read-out: Activity
[33] = read-out: LC50 (the source's name)

Work on `COc1cc(C)cc(-c2nn(CC#N)cc2-c2ccc(-c3cccc(C(C)=O)c3)nc2)c1` yielded a growth at 0.1 µM [1] of 78%, a growth at 0.001 µM [2] of 97% and a growth at 10 µM [3] of -3%. It also gave a GI50 [4] of 1.49 µM, an LC50 (concentration killing 50% of the starting cells) [4] of 8.62 µM and a TGI [4] of 3.59 µM. The growth at 1 µM [5] was -58%, the growth at 1 µM [6] was -27% and the growth at 10 µM [7] was 1%. It also gave a growth at 0.1 µM [8] of 73%, a growth at 0.001 µM [9] of 97% and a growth at 10 µM [10] of -1%. For the same molecule, the growth at 1 µM [11] was 22%, the growth at 10 µM [12] was 34.1% and the growth at 0.001 µM [13] was 92%. The growth at 1 µM [14] was -13%, the growth at 0.1 µM [15] was 69% and the growth at 1 µM [16] was 31%. For the same molecule, the GI50 [17] was 2.05 µM, the LC50 [17] was over 100 µM and the TGI [17] was 15.9 µM. The GI50 [18] was 3.63 µM, the TGI [18] was 93.6 µM and the CC50 [18, 33] was over 100 µM. The GI50 [19] was 2.08 µM, the TGI [19] was 6.77 µM and the CC50 [19, 33] was 54.4 µM. For the same molecule, the growth at 10 µM [20] was 48.4%, the growth at 0.1 µM [21] was 57% and the growth at 10 µM [22] was -21%. For the same molecule, the GI50 [23] was 3.45 µM, the LC50 (concentration giving 50% net cell kill) [23] was over 100 µM and the TGI [23] was over 100 µM. For the same molecule, the growth at 10 µM [24] was -62%, the growth at 0.001 µM [25] was 90% and the growth at 10 µM [26] was -58%. The growth at 10 µM [27] was -28%, the growth at 1 µM [28] was -17% and the GI50 [29] was 1.62 µM. It also gave an LC50 (concentration killing 50% of cells) [29] of over 100 µM and a TGI [29] of over 100 µM.
`COc1cc(C)cc(-c2c(-c3ccnc(-c4ccc(N(C)C)cc4)c3)cnn2CC#N)c1` showed a growth at 1 µM [6] of -53%, a growth at 10 µM [7] of 4% and a growth at 0.001 µM [9] of 95%. The growth at 10 µM [30] was 6%, the growth at 1 µM [14] was -31% and the growth at 10 µM [20] was 29.1%. It also gave a growth at 1 µM [31] of -21%, a GI50 [23] of 0.0523 µM and an LC50 (concentration giving 50% net cell kill) [23] of over 100 µM. For the same molecule, the TGI [23] was over 100 µM and the growth at 10 µM [32] was -30%.
